# From ChEMBL document CHEMBL5154701, “Thieno[2,3-d]pyrimidine-2,4(1H,3H)-dione Derivative Inhibits d-Dopachrome Tautomerase Activity and Suppresses the Proliferation of Non-Small Cell Lung Cancer Cells” (J Med Chem, 2022)
# pIC50: −log10 of the molar value. The source made the active and inactive calls. The calls are words filed in the database; no cut-off is given here.
# Experiments:
# [1] = Inhibition of human recombinant MIF2 tautomerase activity expressed in bacterial expression system assessed as PP conversion incubated for 10 mins by tautomerase assay
# [2] = Inhibition of MIF2 (unknown origin); set-up: species or system Homo sapiens
# Homo sapiens [3] = organism: Homo sapiens; assay: Substrate activity at MIF2 tautomerase (unknown origin) assessed as ratio of Kcat to Km
# Method in brief: (§1)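 Keto-enol tautomerization kinetics with phenylpyruvate, 4-chloro-, 4-hydroxy- and 4-methoxyphenylpyruvate as substrates. Initial conversion velocities taken from the linear first 3 min of UV absorbance increase. Kcat, Km and Kcat/Km derived from these rates.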
# Homo sapiens [4] = organism: Homo sapiens; assay: Substrate activity at MIF2 tautomerase (unknown origin) assessed as rate constant Kcat; method in brief: as §1
# Homo sapiens [5] = organism: Homo sapiens; assay: Substrate activity at MIF2 tautomerase (unknown origin) assessed as rate constant Km; method in brief: as §1
# A549 [6] = assay: Inhibition of MIF2 related signalling pathway assessed as inhibition of MIF2 induced ERK phosphorylation in human A549 cells in presence of recombinant MIF2 incubated for 15 min by Western blot analysis; type: cell-based; settings: dose 0.1-10 µM, DDE = dose-dependent effect
# Method in brief: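 A549 (3 × 10^5/well) grown overnight in RPMI with 0.5% FBS. Stimulated 15 min with recombinant MIF2 (100 ng/mL, serum-free), alone or preincubated with compound. Lysed in RIPA with phosphatase/protease inhibitors, and 20 μg protein blotted for pERK, ERK and GAPDH. pERK:ERK densitometry normalized to control; n = 2.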
# HCC827 [7] = assay: Inhibition of colony formation in human HCC827 cells assessed as colony size measured after 5 days by crystal violet staining method; type: functional, cell-based; settings: dose 1-10 µM, time 5.0 day, DDE = dose-dependent effect
# Method in brief: (§2)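 Seeded at 1000 cells/well in RPMI-1640 with 10% FBS and incubated overnight. Exposed to compound or DMSO for 5 days. Fixed in 4% paraformaldehyde for 20 min, then stained with 0.5% crystal violet for 20 min. Colonies imaged, dissolved in acetic acid, and absorbance read at 590 nm. Values relative to DMSO wells. Three experiments, mean ± SD.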
# A549 [8] = assay: Inhibition of colony formation in human A549 cells at 10 uM measured after 5 days by crystal violet staining method; type: functional; settings: A549, 120 h, time 5 day; method in brief: as §2
# NCI-H1299 [9] = assay: Inhibition of colony formation in human NCI-H1299 cells assessed as colony size measured after 5 days by crystal violet staining method; type: functional, cell-based; settings: dose 1-10 µM, time 5.0 day, DDE = dose-dependent effect; method in brief: as §2
# A549 [10] = assay: Antiproliferative against human A549 cells assessed as inhibition of cell viability at 1 uM measured after 72 hrs by fluorescence based assay; type: functional
# Method in brief: (§3)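 Cells in RPMI-1640 with 10% FBS, 37 °C, 5% CO2, seeded at 1000 cells/well and cultured overnight. Treated with compound (0.25–10 μM) for 72 h. Relative cell number from DNA content by CyQUANT Direct, with 60 min detection reagent and fluorescence read at 485/535 nm. Normalized to DMSO control. Mean ± SD of three experiments.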
# NCI-H1299 [11] = assay: Antiproliferative against human NCI-H1299 cells assessed as inhibition of cell viability measured after 72 hrs by fluorescence based assay; type: functional; method in brief: as §3
# A549 [12] = assay: Antiproliferative against human A549 cells assessed as inhibition of cell viability measured after 72 hrs by fluorescence based assay; type: functional; method in brief: as §3
# NCI-H1650 [13] = assay: Antiproliferative against human NCI-H1650 cells assessed as inhibition of cell viability measured after 72 hrs by fluorescence based assay; type: functional; method in brief: as §3
# NCI-H1299 [14] = assay: Inhibition of colony formation in human NCI-H1299 cells at 10 uM measured after 5 days by crystal violet staining method; type: functional; settings: NCI-H1299, 120 h, time 5 day; method in brief: as §2
# A549 [15] = assay: Inhibition of colony formation in human A549 cells assessed as colony number measured after 5 days by crystal violet staining method; type: functional, cell-based; settings: dose 1-10 µM, time 5.0 day, DDE = dose-dependent effect; method in brief: as §2
# NCI-H1650 [16] = assay: Inhibition of colony formation in human NCI-H1650 cells assessed as colony number measured after 5 days by crystal violet staining method; type: functional, cell-based; settings: dose 1-10 µM, time 5.0 day, DDE = dose-dependent effect; method in brief: as §2
# A549 [17] = assay: Inhibition of colony formation in human A549 cells assessed as colony size measured after 5 days by crystal violet staining method; type: functional, cell-based; settings: dose 1-10 µM, time 5.0 day, DDE = dose-dependent effect; method in brief: as §2
# Homo sapiens [18] = organism: Homo sapiens; assay: Stabilization of human recombinant MIF2 expressed in bacterial expression system assessed as apparent melting temperature by fluorescence based thermal shift assay; settings: DDE = dose-dependent effect
# Method in brief: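 Recombinant MIF2 expressed from pET20b(+) in E. coli BL21(DE3) and purified by Q sepharose, phenyl sepharose and size exclusion (trimer), in 20 mM sodium phosphate pH 8.0. Fluorescence-based thermal shift read-out: apparent melting temperature with compound versus DMSO control, with ΔTm as the difference.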
# HCC827 [19] = assay: Inhibition of colony formation in human HCC827 cells at 10 uM measured after 5 days by crystal violet staining method; type: functional; settings: HCC827, 120 h, time 5 day; method in brief: as §2
# A549 [20] = assay: Induction of cell cycle arrest in human A549 cells assessed as accumulation of cells in G0/G1 phase for 2 days by flow cytometry analysis; type: functional, cell-based; settings: dose 5-10 µM, time 2.0 day, DDE = dose-dependent effect
# Method in brief: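 A549 seeded at 1 × 10^5 per well and treated next day with compound or vehicle for 48 h. Cells trypsinized, then stained with 20 μg/mL propidium iodide plus 0.1% Triton X-100 for 15 min at room temperature. 30 000 cells acquired by flow cytometry and G0/G1, S and G2/M fractions gated. n = 3, mean ± SD.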
# NCI-H1299 [21] = assay: Inhibition of colony formation in human NCI-H1299 cells assessed as colony number measured after 5 days by crystal violet staining method; type: functional, cell-based; settings: dose 1-10 µM, time 5.0 day, DDE = dose-dependent effect; method in brief: as §2
# NCI-H1650 [22] = assay: Inhibition of colony formation in human NCI-H1650 cells at 10 uM measured after 5 days by crystal violet staining method; type: functional; settings: NCI-H1650, 120 h, time 5 day; method in brief: as §2
# NCI-H1650 [23] = assay: Inhibition of colony formation in human NCI-H1650 cells assessed as colony size measured after 5 days by crystal violet staining method; type: functional, cell-based; settings: dose 1-10 µM, time 5.0 day, DDE = dose-dependent effect; method in brief: as §2
# HCC827 [24] = assay: Antiproliferative against human HCC827 cells assessed as inhibition of cell viability measured after 72 hrs by fluorescence based assay; type: functional; method in brief: as §3
# HCC827 [25] = assay: Inhibition of colony formation in human HCC827 cells assessed as colony number measured after 5 days by crystal violet staining method; type: functional, cell-based; settings: dose 1-10 µM, time 5.0 day, DDE = dose-dependent effect; method in brief: as §2
# [26] = Solubility of the compound; type: physicochemical
# [27] = Inhibition of human MIF2 tautomerase activity expressed in Escherichia coli by anion-exchange chromatography
molecule,measurement,setting,value
Cc1c(-c2ccc(Cl)cc2)sc2[nH]c(=O)n(-c3ccccc3)c(=O)c12,pIC50,[1],4.72
Cc1c(-c2ccccc2)sc2[nH]c(=O)n(-c3ccccc3)c(=O)c12,pIC50,[1],< 4.00
COc1cccc(Cc2nc3sc(-c4ccc(Cl)cc4)c(C)c3c(=O)[nH]2)c1,pIC50,[1],5.37
Cc1c(-c2cccc(C(F)(F)F)c2)sc(N)c1C(=O)N[C@H](C)c1cccc2ccccc12,pIC50,[1],5.38
Cc1c(-c2cccc(C(F)(F)F)c2)sc(N)c1C(=O)NCc1cccc2ccccc12,pIC50,[1],5.59
O=c1[nH]c2scc(-c3ccc(Cl)cc3)c2c(=O)n1Cc1ccccc1,pIC50,[1],4.57
CCCCCCCCNC(=O)c1cc(-c2ccccc2)sc1N,pIC50,[1],4.89
Ic1cc(-c2ccccc2)ncn1,pIC50,[2],< 4.00
C=CCn1c(=O)[nH]c2sc(-c3ccc(Cl)cc3)cc2c1=O,pIC50,[1],4.82
Cc1c(-c2cccc(C(F)(F)F)c2)sc2[nH]c(=O)n(Cc3cccc4ccccc34)c(=O)c12,pIC50,[1],6.09
CCCCNC(=O)c1c(N)sc(-c2ccc(Cl)cc2)c1CCCC,pIC50,[1],4.82
Cc1c(-c2ccc(Cl)c(Cl)c2)sc2[nH]c(=O)n(Cc3ccccc3)c(=O)c12,pIC50,[1],5.72
Cc1c(-c2ccc(F)cc2)sc2nc(Cc3ccccc3)[nH]c(=O)c12,pIC50,[1],4.77
CCCCNC(=O)c1cc(-c2ccc(Br)cc2)sc1N,pIC50,[1],5.14
Cc1c(-c2ccccc2)sc2[nH]c(=O)n(Cc3ccccc3)c(=O)c12,pIC50,[1],5.12
Cc1c(-c2ccc(Cl)cc2Cl)sc2[nH]c(=O)n(Cc3ccccc3)c(=O)c12,pIC50,[1],5.46
Cc1c(-c2ccc(Cl)cc2)sc2[nH]c(=O)n(Cc3ccc(C(F)(F)F)cc3)c(=O)c12,pIC50,[1],5.32
phenylpyruvate,kcat/Km,Homo sapiens [3],5.5 10^4/M/s
same,kcat,Homo sapiens [4],132 s⁻¹
same,Km,Homo sapiens [5],2.4 mM
Cc1c(-c2cccc(C(F)(F)F)c2)sc2[nH]c(=O)n([C@H](C)c3cccc4ccccc34)c(=O)c12,inhibition,A549 [6],Dde
same,inhibition,HCC827 [7],Dde
same,inhibition at 10 µM,A549 [8],90%
same,inhibition,NCI-H1299 [9],Dde
same,Activity,A549 [10],Active
same,Activity,NCI-H1299 [11]; DDE = dose-dependent effect,Dde
same,pIC50,"NCI-H1299 [11]; NCI-H1299, 72 h",5.12
same,pIC50,"A549 [12]; A549, 72 h",5.52
same,Activity,A549 [12]; DDE = dose-dependent effect,Dde
same,Activity,NCI-H1650 [13]; DDE = dose-dependent effect,Dde
same,pIC50,"NCI-H1650 [13]; NCI-H1650, 72 h",5.28
same,inhibition at 10 µM,NCI-H1299 [14],90%
same,inhibition,A549 [15],Dde
same,inhibition,NCI-H1650 [16],Dde
same,inhibition,A549 [17],Dde
same,deltaTm,Homo sapiens [18],Dde
same,inhibition at 10 µM,HCC827 [19],90%
same,pIC50,[1],6.00
same,Activity,A549 [20],Dde
same,inhibition,NCI-H1299 [21],Dde
same,inhibition at 10 µM,NCI-H1650 [22],90%
same,inhibition,NCI-H1650 [23],Dde
same,Activity,HCC827 [24]; DDE = dose-dependent effect,Dde
same,pIC50,"HCC827 [24]; HCC827, 72 h",5.28
same,inhibition,HCC827 [25],Dde
same,solubility,[26],16 µg/mL
Nc1sc(-c2ccc(Cl)cc2)cc1C(=O)NCCc1ccccc1,pIC50,[1],4.08
Cc1c(-c2ccc3c(c2)OCO3)sc2[nH]c(=O)n(Cc3ccccc3)c(=O)c12,pIC50,[1],5.34
Nc1sc(-c2ccccc2)cc1C(=O)NCC1CCOC1 (centres undefined),pIC50,[1],3.77
O=C(O)c1cccc(-c2cc(C(=O)O)ncc2C(=O)O)c1,pIC50,[27],4.57
same,pIC50,[1],4.33
Cc1c(-c2cccc(C(F)(F)F)c2)sc2[nH]c(=O)n(Cc3ccccc3)c(=O)c12,pIC50,[1],5.77
CCCCNC(=O)c1cc(-c2ccc(Cl)cc2)sc1N,pIC50,[1],4.82
Nc1sc(-c2ccc(Cl)cc2)cc1C(=O)NCCc1ccc(Cl)cc1,pIC50,[1],4.44
CCCCNC(=O)c1cc(-c2ccccc2)sc1NC(C)=O,pIC50,[1],4.39
CCCCn1c(=O)[nH]c2sc(-c3ccccc3)cc2c1=O,pIC50,[1],4.80
4-methoxyphenylpyruvate,kcat/Km,Homo sapiens [3],0.43 10^4/M/s
same,kcat,Homo sapiens [4],28 s⁻¹
same,Km,Homo sapiens [5],6.7 mM
Cc1c(-c2ccc(Cl)cc2)sc2[nH]c(=O)n(Cc3ccccc3)c(=O)c12,pIC50,[1],5.29
Cc1c(-c2ccc(Cl)cc2)sc2nc(CCl)[nH]c(=O)c12,pIC50,[1],4.77
O=c1[nH]c2scc(-c3ccccc3)c2c(=O)n1Cc1ccccc1,pIC50,[1],4.44
Cc1c(-c2cccc(C(F)(F)F)c2)sc(N)c1C(=O)N[C@@H](C)c1cccc2ccccc12,pIC50,[1],5.10
Cc1c(-c2cccc(C(F)(F)F)c2)sc2[nH]c(=O)n([C@@H](C)c3cccc4ccccc34)c(=O)c12,pIC50,[1],5.60
same,solubility,[26],15 µg/mL
CCOCCNC(=O)c1cc(-c2ccc(Cl)cc2)sc1N,pIC50,[1],< 4.00
4-hydroxylphenylpyruvate,kcat/Km,Homo sapiens [3],0.37 10^4/M/s
same,kcat,Homo sapiens [4],13 s⁻¹
same,Km,Homo sapiens [5],3.62 mM
CCCCNC(=O)c1cc(-c2ccccc2)sc1NC(=O)CCC,pIC50,[1],4.41
4-chlorophenylpyruvate,kcat/Km,Homo sapiens [3],3.2 10^4/M/s
same,kcat,Homo sapiens [4],68 s⁻¹
same,Km,Homo sapiens [5],2.17 mM
Cc1c(-c2ccc(Cl)cc2)sc2nc(Cc3ccccc3)[nH]c(=O)c12,pIC50,[1],4.82
